Experimental findings from ChEMBL document CHEMBL1123853, “A novel class of cardiotonics. Synthesis and pharmacological properties of [4-(substituted-amino)phenyl]pyridazinones and related derivatives” (1987) are described below.

SMILES strings stand for the structures.

Test [1] relates to Canis familiaris. Put plainly: Inotropic activity determined by evaluating the maximum rate of rise in left ventricular pressure at a dose of 1 ug/kg administered intravenously […]. Type of test: functional, Canis lupus familiaris, Muscle tissue. The essentials:
(§1)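 Mongrel dogs of either sex, 7–15 kg, anesthetized with sodium pentobarbital (30 mg/kg iv), open-chest, intubated and ventilated on room air. Compounds given intravenously. A femoral artery catheter with pressure transducer recorded SBP and DBP. dP/dtmax, right ventricular contractile force, cardiac output and heart rate were also recorded, as % change at each iv dose.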

The species named for test [2] is Canis familiaris. Put plainly: Positive inotropic in the isolated papillary muscle of the dog. In kind it is functional, Canis lupus familiaris. The method, boiled down:
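Right ventricular anterior papillary muscle with septum, from mongrel dogs (7–12 kg, pentobarbital 30 mg/kg iv). It was perfused at about 100 mmHg via the septal artery with blood from a heparinized donor dog and paced at 120/min (1 ms pulses, about 1.5× threshold). Isometric tension was recorded. Saline solutions were injected intra-arterially, with amrinone as reference. ED15 (15% rise in developed tension) was taken from log dose-response curves. Results are mean ± SEM (n = 7) or mean ± range (n = 2).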

Test [3] relates to Canis familiaris. Nature of the test: Inotropic activity determined by evaluating the % change in Diastolic Blood Pressure (DBP) at a dose of 10 ug/kg administered intravenously […]. In kind it is functional, Canis lupus familiaris. The method, boiled down: as §1
Test [4] deals with Canis familiaris. Put plainly: Inotropic activity determined by evaluating the % change in contractile force (CF) of right ventricle at a dose of 10 ug/kg administered intravenously […]. Type of test: functional, Canis lupus familiaris, Heart right ventricle. The method, boiled down:
as §1

The subject of test [5] is Canis familiaris. Put plainly: Inotropic activity determined by evaluating the % change in Systolic Blood Pressure (SBP) at a dose of 3 ug/kg administered intravenously […]. In kind it is functional, Canis lupus familiaris, Muscle tissue. The method, boiled down:
as §1

The test system of test [6] is Canis familiaris. Nature of the test: Inotropic activity determined by evaluating the % change in Cardiac out put (CO)at a dose of 1 ug/kg administered intravenously […]. Type of test: functional, Canis lupus familiaris. The method, boiled down:
as §1

For test [7], the system named is Canis familiaris. Put plainly: Inotropic activity determined by evaluating the % change in Heart Rate (HR) at a dose of 3 ug/kg administered intravenously […]. Type of test: functional, Canis lupus familiaris. The method, boiled down:
as §1

For test [8], the species on record is Canis familiaris. Put plainly: Positive inotropic activity determined in the […](that produced 30% increase in dose- response curves [dP/dt(max)]). In kind it is functional. The note with it: Canis lupus familiaris. The method, boiled down: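 In the anesthetized open-chest dog (mongrel, 7–15 kg, pentobarbital 30 mg/kg iv, ventilated on room air), compounds were given intravenously and LV dP/dtmax was recorded. The dose giving a 30% rise in dP/dtmax was read from the dose-response curves. Results are mean ± SEM (n = 3) or mean ± range (n = 2).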

Test [9] concerns Canis familiaris. Put plainly: Inotropic activity determined by evaluating the % change in Heart Rate (HR) at a dose of 10 ug/kg administered intravenously […]. In kind it is functional, Canis lupus familiaris. The essentials: as §1
For test [10], the system named is Canis familiaris. Nature of the test: Inotropic activity determined by evaluating the % change in Heart Rate (HR) at a dose of 1 ug/kg administered intravenously […]. Type of test: functional, Canis lupus familiaris. The method, boiled down:
as §1

The subject of test [11] is Canis familiaris. Put plainly: Inotropic activity determined by evaluating the maximum rate of rise in left ventricular pressure at a dose of 3 ug/kg administered intravenously […]. Type of test: functional, Canis lupus familiaris, Muscle tissue. The method, boiled down:
as §1

The test system of test [12] is Canis familiaris. Nature of the test: Inotropic activity determined by evaluating the % change in Cardiac out put (CO)at a dose of 10 ug/kg administered intravenously […]. In kind it is functional, Canis lupus familiaris. The essentials: as §1
Test [13] has as its system Canis familiaris. Put plainly: Inotropic activity determined by evaluating the % change in contractile force (CF) of right ventricle at a dose of 1 ug/kg administered intravenously […]. In kind it is functional, Canis lupus familiaris, Heart right ventricle. The method, boiled down:
as §1

The test system of test [14] is Canis familiaris. Nature of the test: Inotropic activity determined by evaluating the % change in Systolic Blood Pressure (SBP) at a dose of 10 ug/kg administered intravenously […]. In kind it is functional, Canis lupus familiaris. The method, boiled down: as §1
Test [15] has as its system Canis familiaris. Put plainly: Inotropic activity determined by evaluating the % change in Diastolic Blood Pressure (DBP) at a dose of 1 ug/kg administered intravenously […]. In kind it is functional, Canis lupus familiaris. The essentials:
as §1

The test system of test [16] is Canis familiaris. Put plainly: Inotropic activity determined by evaluating the % change in Systolic Blood Pressure (SBP) at a dose of 1 ug/kg administered intravenously […]. Type of test: functional, Canis lupus familiaris, Muscle tissue. The method, boiled down: as §1
Test [17] relates to Canis familiaris. Put plainly: Inotropic activity determined by evaluating the % change in Cardiac out put (CO)at a dose of 3 ug/kg administered intravenously […]. In kind it is functional, Canis lupus familiaris. The essentials:
as §1

The subject of test [18] is Canis familiaris. Nature of the test: Inotropic activity determined by evaluating the % change in contractile force (CF) of right ventricle at a dose of 3 ug/kg administered intravenously […]. In kind it is functional, Canis lupus familiaris, Heart right ventricle. The method, boiled down:
as §1

Test [19] concerns Canis familiaris. Nature of the test: Inotropic activity determined by evaluating the maximum rate of rise in left ventricular pressure at a dose of 10 ug/kg administered intravenously […]. Type of test: functional, Canis lupus familiaris, Muscle tissue. The essentials:
as §1

Test [20] deals with Canis familiaris. Nature of the test: Inotropic activity determined by evaluating the % change in Diastolic Blood Pressure (DBP) at a dose of 3 ug/kg administered intravenously […]. Type of test: functional, Canis lupus familiaris. The essentials: as §1
Test [21] has as its system Canis familiaris. Put plainly: Inotropic activity determined by evaluating the % change in Systolic Blood Pressure (SBP) at a dose of 100 ug/kg administered intravenously […]. In kind it is functional, Canis lupus familiaris, Muscle tissue. The essentials:
as §1

Test [22] relates to Canis familiaris. Nature of the test: Inotropic activity determined by evaluating the % change in Cardiac out put (CO)at a dose of 30 ug/kg administered intravenously […]. In kind it is functional, Canis lupus familiaris. The method, boiled down: as §1
Test [23] deals with Canis familiaris. Nature of the test: Inotropic activity determined by evaluating the maximum rate of rise in left ventricular pressure at a dose of 100 ug/kg administered intravenously […]. Type of test: functional, Canis lupus familiaris, Muscle tissue. The essentials: as §1
Test [24] deals with Canis familiaris. Nature of the test: Inotropic activity determined by evaluating the % change in Cardiac out put (CO)at a dose of 100 ug/kg administered intravenously […]. Type of test: functional, Canis lupus familiaris. The method, boiled down:
as §1

Test [25] relates to Canis familiaris. Put plainly: Inotropic activity determined by evaluating the % change in Heart Rate (HR) at a dose of 100 ug/kg administered intravenously […]. In kind it is functional, Canis lupus familiaris. The essentials: as §1
Test [26] relates to Canis familiaris. Put plainly: Inotropic activity determined by evaluating the % change in Heart Rate (HR) at a dose of 30 ug/kg administered intravenously […]. Type of test: functional, Canis lupus familiaris. The essentials:
as §1

Test [27] relates to Canis familiaris. Nature of the test: Inotropic activity determined by evaluating the % change in Diastolic Blood Pressure (DBP) at a dose of 30 ug/kg administered intravenously […]. In kind it is functional, Canis lupus familiaris. The method, boiled down:
as §1

The subject of test [28] is Canis familiaris. Nature of the test: Inotropic activity determined by evaluating the maximum rate of rise in left ventricular pressure at a dose of 30 ug/kg administered intravenously […]. In kind it is functional, Canis lupus familiaris, Muscle tissue. The method, boiled down:
as §1

Test [29] concerns Canis familiaris. Put plainly: Inotropic activity determined by evaluating the % change in contractile force (CF) of right ventricle at a dose of 30 ug/kg administered intravenously […]. Type of test: functional, Canis lupus familiaris, Heart right ventricle. The method, boiled down:
as §1

The test system of test [30] is Canis familiaris. Put plainly: Inotropic activity determined by evaluating the % change in Systolic Blood Pressure (SBP) at a dose of 30 ug/kg administered intravenously […]. Type of test: functional, Canis lupus familiaris, Muscle tissue. The essentials: as §1
In test [31] the test system is Canis familiaris. Nature of the test: Inotropic activity determined by evaluating the % change in contractile force (CF) of right ventricle at a dose of 100 ug/kg administered intravenously […]. In kind it is functional, Canis lupus familiaris, Heart right ventricle. The essentials:
as §1

In test [32] the test system is Canis familiaris. Nature of the test: Inotropic activity determined by evaluating the % change in Diastolic Blood Pressure (DBP) at a dose of 100 ug/kg administered intravenously […]. Type of test: functional, Canis lupus familiaris. The method, boiled down: as §1

On to `CC1CC(=O)NN=C1c1ccc(Nc2ccncc2)cc1.Cl` (stereo not given), for which the dP/dt in the test with Canis familiaris [1] worked out at 8.1%; with Canis familiaris [11], 19.5%; in the test on Canis familiaris [19], 58.4%. The same molecule showed an ED15 in the test filed under Canis familiaris [2] of 1.5 µg. Moreover, the figures for the “Change of DBP” value in the test on Canis familiaris [3], in the test with Canis familiaris [15] and with Canis familiaris [20] were -31.4%, -7.3% and -21.2%, respectively. Also, the figures for the “Change of CF” value in the test with Canis familiaris [4], in the test with Canis familiaris [13] and in the test with Canis familiaris [18] were 61.5%, 7.9% and 22.7%, respectively. The “Change of SBP” value in the test on Canis familiaris [5] is -14.1%; in the test with Canis familiaris [14] it was -23.6%; with Canis familiaris [16], -4.7%. In addition, the “Change of CO” value is given as 5.1% in the test on Canis familiaris [6], 24.5% with Canis familiaris [12] and 11.7% in the test with Canis familiaris [17]. In addition, the “Change of HR” value in the test with Canis familiaris [7] is on record as 15.8%; in the test with Canis familiaris [9], 25.1%; in the test with Canis familiaris [10], 3.4%. Further, the ED30 in the test filed under Canis familiaris [8] is 0.0044 mg/kg.
Turning to `Cl.Oc1ccc(-c2ccc(Nc3ccncc3)cc2)nn1`, the entries for the “Change of SBP” value in the test on Canis familiaris [21], in the test with Canis familiaris [14] and with Canis familiaris [30] were -22.3%, -3.6% and -11.9%, respectively. The ED15 in the test listed under Canis familiaris [2] amounted to 50 µg. The figures for the “Change of DBP” value in the test on Canis familiaris [3], in the test on Canis familiaris [27] and in the test with Canis familiaris [32] were -7.5%, -20% and -27.6%, respectively. For the same molecule, the “Change of CO” value with Canis familiaris [22] was 5.4%; with Canis familiaris [24], 7.7%; in the test with Canis familiaris [12], 1.6%. Besides, the figures for the dP/dt in the test with Canis familiaris [23], in the test on Canis familiaris [28] and in the test on Canis familiaris [19] were 57.1%, 39.6% and 20.2%, respectively. Moreover, the “Change of CF” value in the test on Canis familiaris [4] is listed as 11%; in the test on Canis familiaris [29] it was 19.9%; with Canis familiaris [31] it was 33.7%. Further, the “Change of HR” value in the test with Canis familiaris [25] is listed as 4.2%; in the test with Canis familiaris [26] it was 2.4%; in the test on Canis familiaris [9] it was 1.3%. The molecule further came in with an ED30 in the test filed under Canis familiaris [8] of 0.022 mg/kg.
